Results from the RNAGym collection of RNA variant scans (doi:10.1126/science.aae0568).
Variants at the floor of the assay were thinned out.

B1: tRNA (parent)
chain: GUUCCGUUGGCGUAAUGGUAACGCGUCUCCCUCCUAAGGAGAAGACUGCGGGUUCGAGUCCCGUACGGAACG

Variants of: B1
Test: yeast fitness relative to wild type (ratio to wild type); higher = fitter; tRNA-Arg(CCU), competitive growth, 37 C, YPD
Procedure, shortened: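 Variants of the tRNA-Arg(CCU) gene were chemically synthesised with a 3% per-site mutation rate across 69 sites and placed at the native genomic locus in Saccharomyces cerevisiae. Six parallel replicates of the pooled strains were competed in YPD at 37°C for 24 hours, and gene amplicons from the start and end populations were read by 100-nucleotide paired-end sequencing. Darwinian fitness relative to wild type was derived from changes in genotype frequencies. Genotypes required ≥ 100 starting reads, and estimates < 0.5 were set to 0.5.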

Point of comparison: GUUCCGUUGGCGUAAUGGUAACGCGUCUCCCUCCUAAGGAGAAGUGUGCGGGUUCGAGUCCCGUACGGAACG, yeast fitness 0.739. Against it:
- GUUCCGUUGGCGUAAUGGUAACGCGUCUCCCUCCUAAGGAGAAGUCUGCGGGUUCGAGUCCCGUAUGAAACG — lower, 0.665
- GUUCCGUUGGCGUAAUGGUAACGCGUCUCCCUCCUAAGGAGAAGUGUGCGGGUUCGAGUACCGUACGGAACG — lower, 0.557
- GUUCCGUUGGCGUAAUGGUAACGCGUCUCCCUCCUAAGGAGAAGUAUGCGGGUUCGAGUGCCGUACGGAACG — lower, 0.521
- GUUCCGUUGGCGUAAUGGUAACGCGUCUCCCUCCUAAGGAGAAGUCUGCGGGUUCGAGUGCCGUAAGGAACG — lower, ≤ 0.5
- GUUCCGUUGGCGUAAUGGUAACGCGUCUCCCUCCUAAGGAGAAGUCUGCGGGUUCGAGUCGCGUACGGAACG — lower, 0.569
- GUUCCGUUGGCGUAAUGGUAACGCGUCUCCCUCCUAAGGAGAAGGCUACGGGUUCGAGUCCCGUACGGAACG — higher, 1.1
- GUUCCGUUGGCGUAAUGGUAACGCGUCUCCCUCCUAAGGAGAAGGCUGGGGGUUCGAGUCCCGUCCGGAACG — lower, ≤ 0.5
- GUUCCGUUGGCGUAAUGGUAACGCGUCUCCCUCCUAAGGAGAAGUGUGCGGGUUCGAGUCCCGUACGGAUCG — lower, ≤ 0.5
- GUUCCGUUGGCGUAAUGGUAACGCGUCUCCCUCCUAAGGAGAAGGCUGCGGGUUCGAGUCACGUACGGAGCG — lower, 0.55
- GUUCCGUUGGCGUAAUGGUAACGCGUCUCCCUCCUAAGGAGAAGGCUGCGGGUUCGAGUCACGUACGGAACG — lower, 0.635
- GUUCCGUUGGCGUAAUGGUAACGCGUCUCCCUCCUAAGGAGAAGUCUACGGGUUCAAGUCCCGUACGGAACG — higher, 0.975
- GUUCCGUUGGCGUAAUGGUAACGCGUCUCCCUCCUAAGGAGAAGGCUGCCGGUUCGAGUCCCGUACGGAACG — lower, 0.637
- GUUCCGUUGGCGUAAUGGUAACGCGUCUCCCUCCUAAGGAGAAGGCUGCGGGUUCGAGUCCUGUAAGGAACG — lower, ≤ 0.5
- GUUCCGUUGGCGUAAUGGUAACGCGUCUCCCUCCUAAGGAGAAGUCUGCGGGUUCGAGUCCCGUGCUGGACG — lower, ≤ 0.5
- GUUCCGUUGGCGUAAUGGUAACGCGUCUCCCUCCUAAGGAGAAGUCUGCGGGUUUGAGUCCCGUACGGGACG — lower, ≤ 0.5
- GUUCCGUUGGCGUAAUGGUAACGCGUCUCCCUCCUAAGGAGAAGUCUGCGGGUUCGGGUCCCGUACAGAACG — lower, 0.598
- GUUCCGUUGGCGUAAUGGUAACGCGUCUCCCUCCUAAGGAGAAGUCUGGGGGUUCGAGUCCCGUACGGACCG — lower, 0.65
- GUUCCGUUGGCGUAAUGGUAACGCGUCUCCCUCCUAAGGAGAAGUCUGUGGGUUCGAGUCCCGUUCGGAACG — higher, 0.755
- GUUCCGUUGGCGUAAUGGUAACGCGUCUCCCUCCUAAGGAGAAGGCUGCGGGUUCGAGUCCCGUACGAAACG — higher, 0.973
- GUUCCGUUGGCGUAAUGGUAACGCGUCUCCCUCCUAAGGAGAAGUCUGCGGGUUCGAGUCCGGUAGGGAACG — lower, ≤ 0.5
- GUUCCGUUGGCGUAAUGGUAACGCGUCUCCCUCCUAAGGAGAAGUUCGCGGGUUCGAGUCCCGCACGGAACG — higher, 0.988
- GUUCCGUUGGCGUAAUGGUAACGCGUCUCCCUCCUAAGGAGAAGUCUGCCGGUUCGAGUCCCGUACGGAACG — lower, 0.728
- GUUCCGUUGGCGUAAUGGUAACGCGUCUCCCUCCUAAGGAGAAGGCUGCGGGUUCGGGUCCCAUACGGAACG — lower, ≤ 0.5
- GUUCCGUUGGCGUAAUGGUAACGCGUCUCCCUCCUAAGGAGAAGGAUGCGGGUUCGAGUCCCGUACGGUACG — higher, 0.768
- GUUCCGUUGGCGUAAUGGUAACGCGUCUCCCUCCUAAGGAGAAGUCUGCGGGUUCGCGUCCCGUACGGAACG — lower, 0.617
- GUUCCGUUGGCGUAAUGGUAACGCGUCUCCCUCCUAAGGAGAAGGCUGCGGGUUCGAGUCCCAUACGGAACG — higher, 0.747
- GUUCCGUUGGCGUAAUGGUAACGCGUCUCCCUCCUAAGGAGAAGGCUGCGGGUUCGAGUCCCUUACGGAACG — lower, 0.732
- GUUCCGUUGGCGUAAUGGUAACGCGUCUCCCUCCUAAGGAGAAGGCUGCGGGUUCGAAUCCCAUACGGAACG — lower, 0.727
- GUUCCGUUGGCGUAAUGGUAACGCGUCUCCCUCCUAAGGAGAAGUCUGCGGGUUCGAGUCCAGUACGGAACG — lower, 0.655
- GUUCCGUUGGCGUAAUGGUAACGCGUCUCCCUCCUAAGGAGAAGGCUGCGGGUUUGAGUCCCGUACGGAACG — lower, 0.704
- GUUCCGUUGGCGUAAUGGUAACGCGUCUCCCUCCUAAGGAGAAGGCUGCGGGUUGGAGUCCCGUACGGAACG — lower, 0.562
- GUUCCGUUGGCGUAAUGGUAACGCGUCUCCCUCCUAAGGAGAAGUCUGCAGGUUCGAGUCCCGUACGCUACG — lower, ≤ 0.5
- GUUCCGUUGGCGUAAUGGUAACGCGUCUCCCUCCUAAGGAGAAGGUUGCCGGUUCGAGUCCCGUACGGAACG — lower, ≤ 0.5
- GUUCCGUUGGCGUAAUGGUAACGCGUCUCCCUCCUAAGGAGAAGGCUGCGGGUUCGAAUCCCGUACGGUACG — lower, 0.738
- GUUCCGUUGGCGUAAUGGUAACGCGUCUCCCUCCUAAGGAGAAGGCUGCGGGUUCGAGUCCCGUAUGGCACG — lower, 0.598
- GUUCCGUUGGCGUAAUGGUAACGCGUCUCCCUCCUAAGGAGAAGUCUACGGGUUAGAGUCCCGUACGGAACG — lower, 0.543
- GUUCCGUUGGCGUAAUGGUAACGCGUCUCCCUCCUAAGGAGAAGUCUGAGGCUUCAAGUCCCGUACGGAACG — lower, ≤ 0.5
